Screening results deposited in PubChem BioAssay by several laboratories.
Most compounds without a hit are left out; they make up all but 1.3% or so of the library.
NR2E3 ag-1: inhibitors of NR2E3-RetCOR corepressor binding, primary screen, NR2E3 agonist project, biochemical, TR-FRET, GST-NR2E3, biotin-RetCOR; inhibition of corepressor binding, % at 4.78 µM; 1536-well; Photoreceptor-specific nuclear receptor (Homo sapiens), Q9Y5X4; actives 0.12% (n = 320,000);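 active = percent inhibition above the cutoff of mean plus 3 SD of all tested compounds, set per screening campaign, cut at about 20% in these data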;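 note: 0% = DMSO wells and 100% = biotin wells as full block of FRET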
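Material – GST-tagged NR2E3 plus biotinylated RetCOR corepressor · Quantity – NR2E3 fusion 1.35 nM · Times – 5 h incubation at 4 °C · Medium – pH 7.5 Tris-based buffer · Technique – TR-FRET, Eu(K)-anti-GST donor, streptavidin-D2 acceptor, ex 340, em 617/671 nm · Benchmarks – high control biotin, low control 0.6% DMSO · Format – 1536-well plates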
NR2E3 ag-2: NR2E3 agonists in two-hybrid cells, primary screen, cell-based, luminescence, CHO-S, Gal4-NCOR/VP16-NR2E3 | inhibition of corepressor binding, % at 3.98 µM | actives 0.35% (n = 360,000) | AID 602229, 2012 | Photoreceptor-specific nuclear receptor (Homo sapiens), Q9Y5X4 | luciferase;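 active = inhibition above the mean of all tested compounds plus 3 SD, cut at about 70% in these data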;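 note: 0% = DMSO with NR2E3 transfected cells and 100% = cells lacking NR2E3 construct; higher means lower luciferase signal from less NR2E3 corepressor binding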
EP2 antag: human EP2 receptor antagonists, primary screen, TR-FRET cAMP, C6 glioma cells | Prostaglandin E2 receptor EP2 subtype (Homo sapiens), P43116 | C6 glioma cells expressing human EP2; cells stimulated with saturating PGE2 | inhibition, % at 25 µM | actives 0.52% (n = 260,000) | AID 1422, 2008;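 active = percent inhibition above 40 after rounding to a whole number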;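 note: rat C6 glioma host cells with rolipram phosphodiesterase inhibitor present; the protocol text gives 20 µM as final concentration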
Target sequence (P43116 whole entry, looked up): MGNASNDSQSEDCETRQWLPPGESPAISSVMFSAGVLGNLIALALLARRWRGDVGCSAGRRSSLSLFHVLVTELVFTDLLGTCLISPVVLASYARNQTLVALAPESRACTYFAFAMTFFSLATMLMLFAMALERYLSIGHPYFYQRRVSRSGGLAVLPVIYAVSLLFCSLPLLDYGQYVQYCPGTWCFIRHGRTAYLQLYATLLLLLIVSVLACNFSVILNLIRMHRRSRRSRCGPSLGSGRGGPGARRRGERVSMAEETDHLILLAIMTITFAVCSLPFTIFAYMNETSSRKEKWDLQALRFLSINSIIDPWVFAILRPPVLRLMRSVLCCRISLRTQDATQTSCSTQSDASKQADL
GASC-1 inh: inhibitors of GASC-1 histone demethylase, primary screen, biochemical, fluorescence, DELFIA europium; GST-JMJD2C(1-420) H3K9me3 demethylation; inhibition, % at 2.35 µM; actives 0.069% (n = 330,000);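 active = more than half of a compound's replicate wells show inhibition beyond 50%, single wells judged on their own value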;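 note: signal counts dimethyl H3K9 product captured on neutravidin plate; 0% = median of DMSO wells and 100% = 0.3 times that DMSO median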
EP2 modulator: EP2 receptor modulators, cAMP readout, primary screen, cell-based, HTRF cAMP, PGE2 stimulation; Prostaglandin E2 receptor EP2 subtype (Homo sapiens), P43116; EP2-expressing cells, cAMP HTRF FRET, PGE2 co-stimulation; induction, % at 25 µM; actives 0.83% (n = 260,000);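 active = compounds whose cAMP rise, as percent of the full-agonist control response, exceeds 60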;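 note: rat C6 glioma line stably carrying human EP2 under a CMV promoter; the protocol text gives 20 µM as final concentration; 100% = response of wells given 1 µM PGE2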
Furin inhibitor: human furin inhibitors, primary screen, biochemical, fluorescence intensity. P09958. purified furin, fluorogenic substrate cleavage. inhibition, % at 20 µM or 30 µM. actives 0.061% (n = 220,000); in the data active = inhibition above about 25%
NR2E3 ag confirm-1: NR2E3 agonists, confirmation, biochemical, TR-FRET; activation (reported as inhibition), % at 3.98 µM; actives 39% (n = 360); cell-free NR2E3 corepressor release, 5 h; shares compounds with NR2E3 ag-1; AID 2379, 2010; in the data active = activation above about 20%
PPARg-NCOR2 ctr: agonists of PPARg-NCOR2 corepressor interaction, counter-screen for NR2E3 agonist project, biochemical, TR-FRET; shares compounds with NR2E3 ag-1; TR-FRET PPARg-NCOR2 coregulator interaction; inhibition, % at 3.98 µM; actives 45% (n = 360); in the data active = inhibition above about 20%;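 note: 0% = DMSO vehicle and 100% = wells without protein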
NR2E3 ag confirm-2: NR2E3 agonist confirmation in cells, cell-based, luminescence, CHO-S two-hybrid; actives 51% (n = 2,300); inhibition, % at 3.98 µM; shares compounds with NR2E3 ag-2; CHO-S mammalian two-hybrid NR2E3-NCOR, luciferase luminescence;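 active = average inhibition above a cutoff equal to the mean inhibition of all tested compounds plus one SD, cut at about 70% in these data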;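 note: 0% = DMSO in NR2E3 cells and 100% = DMSO in cells lacking NR2E3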
VP16 counter: GAL4-VP16 reporter modulators, confirmation, counter-screen for NR2E3 agonist project, cell-based, luminescence, CHO-S, high throughput; AID 624379, 2012; shares compounds with NR2E3 ag-2; inhibition, % at 3.98 µM; CHO-S GAL4-VP16 luciferase reporter; actives 29% (n = 2,300);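 active = mean inhibition above a cutoff equal to the average over all tested compounds plus one standard deviation, cut at about 70% in these data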;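 note: luciferase from a UAS reporter driven by GAL4-VP16 transactivation; 0% = DMSO with VP16-transfected cells and 100% = DMSO with cells lacking VP16; higher means less reporter light so more repression of VP16 activity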
* hit, by the source's call; . = no result given.

SMILES	NR2E3 ag-1	NR2E3 ag-2	EP2 antag	GASC-1 inh	EP2 modulator	Furin inhibitor	NR2E3 ag confirm-2	VP16 counter	others
Cc1cc(C)c(S(=O)(=O)/N=C2/C=C(Sc3ncn[nH]3)C(=O)c3ccccc32)cc1C	9	102*	104*	29	-80	-8	49	-12
FC(F)(F)c1nc(-c2ccncc2)ncc1-c1nnnn1-c1ccccc1	0	15	4	-4	-27	-11	.	.
CC(C)(C)C(=O)Nc1nnc(SCC(=O)Nc2ccc(F)cc2)s1	.	.	9	.	-32	.	.	.
O=[N+]([O-])c1oc2ccccc2c1NCc1cccs1	.	.	12	.	5	.	.	.
CCOC(=O)c1ccc(S(=O)(=O)NC2CC2)cc1	0	-20	.	0	.	.	.	.
Cc1ccc(CC(=O)Nc2ccncc2)cc1	2	50	2	9	-42	-15	66	50
CCN(CC)S(=O)(=O)c1cc(C(=O)OCC(=O)Nc2cccc(S(=O)(=O)N(C)C)c2)ccc1F	22*	1	4	-7	-21	-13	.	.	NR2E3 ag confirm-1=-6;PPARg-NCOR2 ctr=-6
CCC1CCCCN1C(=O)c1cc(COc2ccc(-n3cncn3)cc2)on1 (stereo unspecified)	1	60	.	6	.	.	47	60
OC1CCN(c2c3c(nc4cc(-c5ccc(F)cc5)nn24)CCC3)CC1	4	-34	22	-4	-32	-21	.	.
CC(=O)c1sccc1NC(=O)c1ccccc1C(=O)O	34*	-30	14	-5	85*	-14	.	.	NR2E3 ag confirm-1=23*;PPARg-NCOR2 ctr=18
CCOC(=O)Cc1csc(-n2sc3ccccc3c2=O)n1	32*	-30	18	13	9	-18	.	.	NR2E3 ag confirm-1=18;PPARg-NCOR2 ctr=22*
COCCN(C(=O)c1cccs1)C(C(=O)NC1CCCCC1)c1ccc(Cl)cc1 (stereo unspecified)	.	.	8	.	6	.	.	.
Cc1ccc(NC(=O)COc2ccc(N(C)C(=O)C(C)(C)C)cc2)cc1S(=O)(=O)N1CCCCC1	.	63	.	4	.	.	0	44
CCCc1ccc(S(=O)(=O)N2CCN(C(C)C(=O)NCc3ccc(OC)cc3)CC2)cc1 (stereo unspecified)	1	49	.	-11	.	.	27	32
Cc1ccc(-c2csc3ncnc(SCC(=O)Nc4nnc(C)s4)c23)cc1	2	-9	20	-4	6	-13	.	.
CCC(c1nnnn1Cc1ccco1)N(Cc1ccco1)Cc1cc2ccc(C)cc2[nH]c1=O (stereo unspecified)	.	.	14	.	42	.	.	.
O=C(CNc1cccc(S(=O)(=O)N2CCOCC2)c1)Nc1ccc(C(F)(F)F)cc1	-2	50	.	-6	.	.	10	25
COc1ccc(S(=O)(=O)N2CCC(C(=O)Nc3ccc(F)cc3)CC2)cc1C	.	.	15	.	-26	.	.	.
CCOc1ccc2nc(Nc3ncc(C(C)=O)c(C)n3)nc(C)c2c1	.	.	8	.	-44	.	.	.
O=C(Cc1cccc2ccccc12)NCC(=O)N1CCN(CC(=O)Nc2ccc(F)cc2)CC1	.	27	.	.	.	.	.	.
Cc1cccc(OCCCC(=O)Nc2nc3ccccc3[nH]2)c1	-2	53	2	-11	-34	-19	72*	-18
COCCCNC(=S)N1CCN(c2nc(-c3ccc(Cl)cc3)cs2)CC1	.	65	.	.	.	.	73*	53
COc1cccc(C2C(C(=O)c3cc4ccccc4o3)=C(O)C(=O)N2c2cc(C)on2)c1OC (stereo unspecified)	24*	0	.	12	31	-6	.	.	NR2E3 ag confirm-1=25*;PPARg-NCOR2 ctr=18
CC1=CC(=O)C(C(C)C)=C/C1=N/OS(=O)(=O)c1ccccc1	-6	8	13	1	-20	-1	.	.
Cc1nn(C)cc1S(=O)(=O)N1CCCC(CN2CCCC2=O)C1 (stereo unspecified)	.	.	8	.	-15	.	.	.
SMILES	NR2E3 ag-1	NR2E3 ag-2	EP2 antag	GASC-1 inh	EP2 modulator	Furin inhibitor	NR2E3 ag confirm-2	VP16 counter	others
CCn1c(COc2cccc3ccccc23)nnc1SCC(=O)O	.	.	10	.	-17	.	.	.
Nc1ccc(Br)cc1-c1nc2ccccc2[nH]c1=O	1	62	5	1	-50	-12	91*	77*
Brc1cccc(-c2nnc(SCc3nc4ccccc4[nH]3)o2)c1	0	-9	.	2	-29	-23	.	.
COC(C(=O)N1CCCC(c2ncncc2-c2cc(C)no2)C1)c1ccccc1 (stereo unspecified)	.	.	.	.	-25	.	.	.
CCC(Oc1ccccc1)C(=O)Nc1ccc(S(=O)(=O)N2CCCCC2)cc1 (stereo unspecified)	.	.	14	.	5	.	.	.
N#CCC(N)=C(C#N)C#N	26*	-27	17	-14	22	-13	.	.	NR2E3 ag confirm-1=0;PPARg-NCOR2 ctr=8
CCc1cccc(NC(=O)Cn2c(=O)c3cccn3c3ccccc32)c1	26*	-4	.	-1	.	.	.	.	NR2E3 ag confirm-1=10;PPARg-NCOR2 ctr=12
CCN(CC)C(=O)Cn1nc2c3ccccc3nc(C(C)C)n2c1=O	.	.	.	.	6	.	.	.
O=C(Nc1nc(-c2cccs2)c(C(=O)C(F)(F)F)s1)c1ccco1	30*	-6	31	1	12	-19	.	.	NR2E3 ag confirm-1=34*;PPARg-NCOR2 ctr=32*
COC(=O)C(C(=O)OC)c1ccccc1[N+](=O)[O-]	3	-25	6	-2	7	-18	.	.
CC(C)(C)c1ccc(C(=O)N2CCC2(C)C(=O)Nc2cccc(C#N)c2)cc1 (stereo unspecified)	.	52	.	.	.	.	4	33
COC(=O)c1ccc(C2C(C(=O)c3cc4ccccc4o3)=C(O)C(=O)N2c2cc(C)on2)cc1 (stereo unspecified)	23*	-9	.	4	.	.	.	.	NR2E3 ag confirm-1=32*;PPARg-NCOR2 ctr=27*
O=C(O)CSc1ccccc1C(=O)O	3	-15	12	6	11	-19	.	.
O=C(COc1ccc(S(=O)(=O)N2CCOCC2)cc1)Nc1ccc(Br)cc1	.	3	.	0	.	.	.	.
